ChEMBL document CHEMBL4219124, “Alleviating CYP and hERG liabilities by structure optimization of dihydrofuran-fused tricyclic benzo[d]imidazole series - Potent, selective and orally efficacious microsomal prostaglandin E synthase-1 (mPGES-1) inhibitors: Part-2” (Bioorg Med Chem Lett, 2018)
One block for each molecule: values may come before it.

What was measured:
[1] = test system: Canis familiaris; experiment: Oral bioavailability in Beagle dog at 10 mg/kg; assay type: ADME, organism-based, Canis lupus familiaris; details: in vivo
Summary of the method: (§1)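 Plasma PK after 1 mg/kg i.v. and 10 mg/kg p.o.; %F from both routes. Rat: male Sprague-Dawley, oral 0.5% methylcellulose suspension, i.v. 20% NMP/20% ethanol/60% PEG 200, n = 3. Dog oral: Tween 80 2.5 μL/mL + 0.5% MC suspension. Monkey oral: same Tween/MC suspension; i.v. 10% NMP/10% ethanol/10% PEG/70% PEG200-water premix.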

[2] = test system: Canis familiaris; experiment: AUC (0 to 24 hrs) in Beagle dog at 10 mg/kg, po; assay type: ADME, organism-based, Canis lupus familiaris; parameters: dose 10 mg/kg, time < 24 hr, route oral; details: in vivo, 24 h
Summary of the method: (§2)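 Single oral dose of 10 mg/kg. Cmax and AUC0-24 taken from the oral arm. Rat: male Sprague-Dawley, dosed in 0.5% methylcellulose suspension, mean ± SD (n = 3). Guinea pig: 20% NMP + 0.5% MC suspension, mean ± SD (n = 3). Dog and cynomolgus monkey: 2.5 μL/mL Tween 80 + 0.5 (w/v) MC suspension.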

[3] = Ratio of plasma concentration in Dunkin-Hartley guinea pig MIA-induced osteoarthritic pain model to IC50 for mPGES1 in human whole blood; assay type: ADME; details: in vivo
[4] = test system: Cynomolgus monkey; experiment: AUC (0 to 24 hrs) in cynomolgus monkey at 10 mg/kg, po; assay type: ADME, organism-based, Macaca fascicularis; parameters: time < 24 hr, dose 10 mg/kg, route oral; details: in vivo, 24 h; summary of the method: as §2
[5] = Plasma concentration in Dunkin-Hartley guinea pig LPS-induced hyperalgesia pain model at 10 mg/kg, po administered 2 hrs prior to LPS challenge measured 7 hrs post dose; assay type: ADME, organism-based, Cavia porcellus
Summary of the method: (§3)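 Guinea pigs dosed orally at 10, 30 or 100 mg/kg 2 h before intraplantar LPS in the right hind paw; thermal hyperalgesia scored. Plasma (ng/mL) and brain (ng/g) levels taken 7 h post dose; brain/plasma ratio computed. Means of 6–9 animals per group, single experiment.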

[6] = test system: Cavia porcellus; experiment: Analgesic activity in Dunkin-Hartley guinea pig hyperalgesia pain model assessed as inhibition of LPS-induced hyperalgesia at 30 mg/kg, po administered 2 hrs prior to LPS challenge measured after 4.5 hrs relative to control; assay type: functional
Summary of the method: (§4)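 Guinea pigs received compound orally, once daily, at 10, 30 or 100 mg/kg, 2 h before LPS was injected into the plantar surface of the right paw. Saline-injected animals served as the comparison for thermal hyperalgesia. Plasma and brain drug levels taken 7 h after dosing, mean of n = 6–9 per group, from a single experiment.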

[7] = test system: Cavia porcellus; experiment: Analgesic activity in Dunkin-Hartley guinea pig hyperalgesia pain model assessed as inhibition of LPS-induced hyperalgesia at 10 mg/kg, po administered 2 hrs prior to LPS challenge measured after 4.5 hrs relative to control; assay type: functional; summary of the method: as §4
[8] = test system: Cavia porcellus; experiment: Analgesic activity in Dunkin-Hartley guinea pig hyperalgesia pain model assessed as inhibition of LPS-induced hyperalgesia at 100 mg/kg, po administered 2 hrs prior to LPS challenge measured after 4.5 hrs relative to control; assay type: functional; summary of the method: as §4
[9] = target: T1, Nuclear receptor subfamily 1 group I member 2 (Homo sapiens, UniProt O75469); experiment: Activation of human PXR; assay type: ADME
T1 sequence (O75469 whole entry): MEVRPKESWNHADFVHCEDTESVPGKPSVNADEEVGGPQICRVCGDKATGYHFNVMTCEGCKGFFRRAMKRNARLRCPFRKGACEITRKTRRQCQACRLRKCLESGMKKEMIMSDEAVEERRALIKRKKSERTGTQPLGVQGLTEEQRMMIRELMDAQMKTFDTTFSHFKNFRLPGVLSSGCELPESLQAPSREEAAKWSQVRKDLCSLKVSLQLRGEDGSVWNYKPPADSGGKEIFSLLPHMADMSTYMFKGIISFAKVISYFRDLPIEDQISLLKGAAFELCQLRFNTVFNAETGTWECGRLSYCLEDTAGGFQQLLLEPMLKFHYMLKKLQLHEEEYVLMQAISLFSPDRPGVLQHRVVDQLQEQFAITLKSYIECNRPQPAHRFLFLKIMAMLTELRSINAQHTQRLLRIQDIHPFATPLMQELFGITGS

[10] = test system: Cavia porcellus; experiment: Analgesic activity in Dunkin-Hartley guinea pig MIA-induced osteoarthritic pain model assessed as reversal of incapacitance at 500 mg/kg, po administered on day 3 measured at 6 to 7 hrs relative to control; assay type: functional
Summary of the method: (§5)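 Day 0: monoiodoacetate injected into the right shoulder joint of guinea pigs; saline-injected animals as comparison. Day 3: compound given orally at 100, 250 or 500 mg/kg, and weight-bearing incapacitance on the injected forelimb measured. Plasma sampled at the PD time point, n = 6–8 per group, single experiment.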

[11] = test system: Canis familiaris; experiment: Toxicity in Beagle dog assessed as emesis at 10 mg/kg, po; assay type: organism-based, Canis lupus familiaris; details: in vivo
[12] = test system: Cavia porcellus; experiment: Analgesic activity in Dunkin-Hartley guinea pig hyperalgesia pain model assessed as inhibition of LPS-induced hyperalgesia administered orally 2 hrs prior to LPS challenge measured after 4.5 hrs; assay type: functional; details: po; summary of the method: as §4
[13] = Plasma concentration in Dunkin-Hartley guinea pig MIA-induced osteoarthritic pain model at 250 mg/kg, po measured 2 hrs post dose; assay type: ADME, organism-based, Cavia porcellus
Summary of the method: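 Intra-articular MIA into the right shoulder joint on day 0; oral dosing at 100, 250 or 500 mg/kg on day 3, incapacitance (forelimb weight bearing) measured. Plasma concentration sampled 2 h post dose. Means of 6–8 animals per group, single experiment.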

[14] = Ratio of drug uptake in brain to plasma of Dunkin-Hartley guinea pig LPS-induced hyperalgesia pain model at 100 mg/kg, po administered 2 hrs prior to LPS challenge measured 7 hrs post dose; assay type: ADME, organism-based, Cavia porcellus; details: read-out: BPR; summary of the method: as §3
[15] = Drug uptake in brain of Dunkin-Hartley guinea pig LPS-induced hyperalgesia pain model at 100 mg/kg, po administered 2 hrs prior to LPS challenge measured 7 hrs post dose; assay type: ADME, organism-based, Cavia porcellus; details: read-out: Drug uptake; summary of the method: as §4
[16] = test system: Cynomolgus monkey; experiment: Oral bioavailability in cynomolgus monkey at 10 mg/kg; assay type: ADME, organism-based, Macaca fascicularis; details: in vivo; summary of the method: as §1
[17] = Ratio of drug uptake in brain to plasma of Dunkin-Hartley guinea pig LPS-induced hyperalgesia pain model at 30 mg/kg, po administered 2 hrs prior to LPS challenge measured 7 hrs post dose; assay type: ADME, organism-based, Cavia porcellus; details: read-out: BPR; summary of the method: as §3
[18] = Plasma concentration in Dunkin-Hartley guinea pig LPS-induced hyperalgesia pain model at 100 mg/kg, po administered 2 hrs prior to LPS challenge measured 7 hrs post dose; assay type: ADME, organism-based, Cavia porcellus; summary of the method: as §3
[19] = test system: Cavia porcellus; experiment: Analgesic activity in Dunkin-Hartley guinea pig MIA-induced osteoarthritic pain model assessed as reversal of incapacitance at 100 mg/kg, po administered on day 3 measured 6 to 7 hrs post dose relative to control; assay type: functional; summary of the method: as §5
[20] = Ratio of plasma concentration in Dunkin-Hartley guinea pig LPS-induced hyperalgesia pain model to IC50 for mPGES1 in guinea pig whole blood; assay type: ADME; details: in vivo
[21] = test system: Cavia porcellus; experiment: Analgesic activity in Dunkin-Hartley guinea pig MIA-induced osteoarthritic pain model assessed as reversal of incapacitance at 250 mg/kg, po administered on day 3 measured 6 to 7 hrs post dose relative to control; assay type: functional; summary of the method: as §5

F [1]: 25%
AUC [2]: 4432 ng·h/mL
Structure (SMILES): CC1(C)Cc2c(c(C(=O)Nc3ccc(C(F)(F)F)cn3)cc3nc(Nc4c(Cl)cccc4Cl)[nH]c23)O1

Ratio [3]: 17
AUC [4]: 9669 ng·h/mL
concentration at 7 h [5]: 94 ng/mL
EC50 [9]: 2460 nM
concentration at 2 h [13]: 1510 ng/mL
Kp at 7 h [14]: 1.06
concentration at 7 h [15]: 1150 nM
F [16]: 44%
Kp at 7 h [17]: 0.6
concentration at 7 h [18]: 1080 nM
Ratio [20]: 2
Structure (SMILES): CC1(C)Cc2c(c(C(=O)Nc3ccc(F)c(C(F)(F)F)c3)cc3nc(Nc4c(F)cccc4Cl)[nH]c23)O1
inhibition in vivo at 30 mg/kg [6]: 44%
inhibition in vivo at 10 mg/kg [7]: 20%
inhibition in vivo at 100 mg/kg [8]: 66%
Activity [10]: 83%
Activity [11]: Non-Toxic
ED50 [12]: 39.6 mg/kg
Activity [19]: 48%
Activity [21]: 73%
